Results of several laboratories.
Compare with care: the assays were run in different laboratories. In brackets after ≈: the same amount, converted by molar mass.
Organism: Cryptococcus neoformans

SMILES | observed | technique | strain | time | setting | quantity | value
CCCC[C@H]1CN(c2cccc(OC(F)(F)F)c2)C(=O)CN1Cc1cncn1Cc1ccc(Cl)cc1 | microbial growth | broth dilution |  |  |  | MIC | 3 to 6 µM
Cc1c(O)c(=O)ccn1C | microbial growth | broth dilution |  | 48 h |  | MIC | > 100 µM
Cl.O[C@]12C=C(c3nccc4c3[nH]c3ccccc34)[C@@H]3CCN(CCCC/C=C\CC1)C[C@@]31C[C@@H]3/C=C\CCCCN3[C@H]12 | microbial growth |  | ATCC90113 |  |  | IC50 | 1.04 µg/mL
Cc1ccccc1C(=O)NN=Cc1ccc(O)c(Br)c1 | microbial growth | broth dilution |  |  |  | MIC | 1 µg/mL
CCCC[C@H]1CN(c2cccc(OC(F)(F)F)c2)C(=O)CN1Cc1cncn1Cc1ccc(C(F)(F)F)cc1 | microbial growth | broth dilution |  |  |  | MIC | 3 to 6 µM
CCCSc1ccc2nc(NC(=O)OC)[nH]c2c1 | microbial growth | broth dilution |  | 72 h | clinical isolate | IC90 | 2500 nM
CCCCC[C@H]1CN(c2cccc(OC(F)(F)F)c2)C(=O)CN1Cc1cncn1Cc1ccc(Br)cc1 | microbial growth | broth dilution |  |  |  | MIC | 3 to 6 µM
C[C@@H]1[C@H](O)[C@@H](C)/C=C/C=C/C=C/C=C/C=C/C=C/C=C/[C@H](O[C@@H]2O[C@H](C)[C@@H](O)[C@H](N)[C@@H]2O)C[C@@H]2O[C@](O)(C[C@@H](O)C[C@@H](O)[C@H](O)CC[C@@H](O)C[C@@H](O)CC(=O)O[C@H]1C)C[C@H](O)[C@H]2C(=O)O | microbial growth | broth dilution |  |  |  | MIC | 0.6 µg/mL
CCCCCC[C@H]1C(=O)O[C@H](C)[C@H](NC(=O)c2cccc(NC=O)c2O)C(=O)O[C@@H](C)[C@@H]1OC(=O)CC(C)C | microbial growth |  |  |  |  | MIC80 | 2 µM (≈ 1.1 µg/mL)
O=C(NN=Cc1ccc(O)c(Br)c1)c1cccc(Br)c1 | microbial killing |  |  |  |  | MFC | 1.2 µg/mL (≈ 3.01 µM)
C[C@@H]1[C@H](O)[C@@H](C)/C=C/C=C/C=C/C=C/C=C/C=C/C=C/[C@H](O[C@@H]2O[C@H](C)[C@@H](O)[C@H](N)[C@@H]2O)C[C@@H]2O[C@](O)(C[C@@H](O)C[C@@H](O)[C@H](O)CC[C@@H](O)C[C@@H](O)CC(=O)O[C@H]1C)C[C@H](O)[C@H]2C(=O)O | microbial growth |  | ATCC90113 |  |  | IC50 | 0.45 µg/mL (≈ 0.487 µM)
